Assay results taken from PubChem BioAssay AID504383 (The Scripps Research Institute Molecular Screening Center, 2011).
Among all 2,500 compounds or so, about 1,200 (48%) were called active. The set was probably picked from earlier hits. Some of the results follow. Values without a mark were called inactive.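 How the source made its calls: active means mean activation above the low control average plus 3 SD, as set in the primary screen (cut at about 12% in these data); inactive means the rest.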

Target: Troponin I, cardiac muscle (Homo sapiens) + Troponin T, cardiac muscle (Homo sapiens) + Troponin C, slow skeletal and cardiac muscles (Homo sapiens) (UniProt P19429+P45379+P63316)
Assay: cardiac RTF calcium sensitivity activators, confirmation, biochemical, IANBD-TnC fluorescence, triplicate (AID 504383);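 further: 0% = DMSO at 0.472 mM calcium and 100% = DMSO at 2.9 mM calcium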
Details: IANBD-labeled cardiac RTF, Ca2+ sensitivity fluorescence; at 7.2 µM; hits give high values; scaled from EC20 to saturating calcium; tested at EC20 calcium, 0.472 mM
How it was run: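 Material: labelled regulated thin filaments; Reagent: 0.472 mM calcium; Incubation: 15 min compound incubation with filaments at 25 °C; Detection: filament fluorescence intensity; Evaluation: fluorescence increase normalised to calcium controls; Benchmarks: low control EC20 calcium, high control EC100 calcium.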

| Compound | activation |
| --- | --- |
| Cc1cc(NC(=O)COC(=O)C(Cc2ccccc2)NC(=O)c2ccco2)no1 (stereo not given) | 39.2% (active) |
| O[C@@H]1CN(C2CCCCC2)CC[C@H]1N1CCN(CCc2ccccc2)CC1 | 18.1% (active) |
| Cn1c(=O)cc(N)n(Cc2ccccc2)c1=O | 42.5% (active) |
| COc1ccc(N(CC(=O)Nc2ccccc2C(=O)NCC(C)C)S(C)(=O)=O)cc1 | 4.96% |
| CC1CC(C)CN(S(=O)(=O)N2CCCC(C(=O)NC3CCCCC3)C2)C1 (stereo not given) | 219% (active) |
| COc1ccc(OC)c(/C=N/N=C(\N)c2nonc2N)c1 | 18.5% (active) |
| CN1C(=O)c2cccc3c(N)ccc(c23)C1=O | 5.53% |
| Cc1cc(=O)n2nc(N3CCCC3C(=O)Nc3ccc(C(C)C)cc3)sc2n1 (stereo not given) | 426% (active) |
| COc1ccccc1C(=O)Nc1nnn(C)n1 | 10% |
| O=C(c1cccs1)N1CCN=C1SCc1cccc(F)c1 | 0.56% |
| CCCCNC(=O)Nc1nnc(-c2ccccc2)o1 | 10.1% |
| COc1ccc(-c2cc3ncc(-c4ccccc4)c(N)n3n2)cc1 | 15.2% (active) |
| CCn1c(=O)c(C(=O)CN2CCCc3ccccc32)c(N)n(Cc2ccccc2)c1=O | 60% (active) |
| CCN1CC=C2C(C#N)=C(N)C(C#N)(C#N)C(CCc3ccccc3)C2C1 (stereo not given) | 11.4% |
| CC(C)(CN1CCc2ccccc2C1)NS(=O)(=O)c1ccc(Cl)cc1 | 2.24% |
| CN(C)c1ccc(/C=C2\NC(=S)N(Cc3ccccc3)C2=O)cc1 | 217% (active) |
| CC(=O)c1ccc2c(c1)c(C#N)c1ccccc1[n+]2[O-] | 174% (active) |
| CCN(CC)CCCNc1ccc2ncn3c4ccc(O)cc4c(=O)c1c23 | -1.43% |
| O=C(CN1CCN(c2ccccc2)CC1)Nc1cccc(C(F)(F)F)c1 | 5.41% |
| N#CC1=C(N)Oc2cc(O)c(Cl)cc2C1c1ccccc1F (stereo not given) | 162% (active) |
| Cc1cc(C)nc(NS(=O)(=O)c2ccc(NC(=O)CSc3nc4ccccc4[nH]3)cc2)n1 | 8.08% |
| CCCCC1OC23CCCCC2C(C#N)(C#N)C1(C#N)C(=N)O3 (stereo not given) | 13% (active) |
| COc1cc(/C=C2/C(=O)NN(c3cccc(F)c3)C2=O)ccc1OC(=O)c1ccco1 | 3.13% |
| O=C(/C=C/c1ccccc1[N+](=O)[O-])Nc1cccnc1 | 5.57% |
| CC(C)(C)c1cc[n+](-c2[nH]c(=O)sc2/C=N/NC([S-])=Nc2ccccc2)cc1 | 5.34% |
